Results as given in ChEMBL document CHEMBL1148054, “Chemical and bioactive constituents from Zanthoxylum simulans” (J Nat Prod, 1994).
The source made the active and inactive calls. The rule behind the calls is not given here.

Assays:
HL-60 [1] = experiment: Induction of terminal cell differentiation in human HL60 cells assessed as cell viability at 4 uM by trypan blue exclusion method; assay type: functional; conditions: read-out: Activity
In short: (§1)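 HL-60 cells preincubated 18 h at 1.2×10^5 cells/ml, then exposed 4 days to samples in DMSO (final 0.1%). Viability by trypan blue exclusion: viable/(viable+dead)×100. Cell counts also taken after 4 days.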

HL-60 [2] = experiment: Induction of terminal cell differentiation in human HL60 cells assessed as cell viability at 8.1 uM by trypan blue exclusion method; assay type: functional; conditions: read-out: Activity; in short: as §1
HL-60 [3] = experiment: Induction of terminal cell differentiation in human HL60 cells assessed as cell viability at 16.2 uM by trypan blue exclusion method; assay type: functional; conditions: read-out: Activity; in short: as §1
HL-60 [4] = experiment: Induction of terminal cell differentiation in human HL60 cells assessed as cell viability at 32.3 uM by trypan blue exclusion method; assay type: functional; conditions: read-out: Activity; in short: as §1
HL-60 [5] = experiment: Induction of terminal cell differentiation in human HL60 cells assessed as cell viability at 64.6 uM by trypan blue exclusion method; assay type: functional; conditions: read-out: Activity; in short: as §1
HL-60 [6] = experiment: Induction of terminal cell differentiation in human HL60 cells assessed as naphthol AS-D chloroacetate esterase activity at 4 uM after 4 days; assay type: functional
In short: (§2)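 HL-60 cells were grown in RPMI 1640 with 5% heat-inactivated calf serum at 37°, 5% CO2. They were diluted to 1.2×10^5 cells/ml, preincubated 18 h, then exposed 4 days to DMSO-dissolved samples (final DMSO 0.1%, matched vehicle controls). Specific esterase (naphthol AS-D chloroacetate) was scored cytochemically with a commercial kit as the percentage of differentiated cells.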

HL-60 [7] = experiment: Induction of terminal cell differentiation in human HL60 cells assessed as naphthol AS-D chloroacetate esterase activity at 8.1 uM after 4 days; assay type: functional; in short: as §2
HL-60 [8] = experiment: Induction of terminal cell differentiation in human HL60 cells assessed as naphthol AS-D chloroacetate esterase activity at 16.2 uM after 4 days; assay type: functional; in short: as §2
HL-60 [9] = experiment: Induction of terminal cell differentiation in human HL60 cells assessed as naphthol AS-D chloroacetate esterase activity at 32.3 uM after 4 days; assay type: functional; in short: as §2
HL-60 [10] = experiment: Cytotoxicity against human HL60 cells at 64.6 uM by naphthol AS-D chloroacetate esterase activity; assay type: cell-based; conditions: hl-60, 64.6 µM
In short: (§3)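 After 4-day treatment of HL-60 cells (samples in DMSO, final 0.1%), cells stained cytochemically for α-naphthyl acetate esterase or naphthol AS-D chloroacetate esterase.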

HL-60 [11] = experiment: Induction of cell differentiation in human HL60 cells assessed as alpha naphthyl esterase activity at 4 uM after 4 days; assay type: functional
In short: (§4)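 HL-60 cells in RPMI 1640 with 5% heat-inactivated calf serum at 37° under 5% CO2. Log-phase cells diluted to 1.2×10^5 cells/ml and preincubated 18 h, then samples added in DMSO (final 0.1%, DMSO controls). Cells scored after 4 days.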

HL-60 [12] = experiment: Induction of cell differentiation in human HL60 cells assessed as alpha naphthyl esterase activity at 8.1 uM after 4 days; assay type: functional; in short: as §4
HL-60 [13] = experiment: Induction of cell differentiation in human HL60 cells assessed as alpha naphthyl esterase activity at 16.2 uM after 4 days; assay type: functional; in short: as §4
HL-60 [14] = experiment: Induction of cell differentiation in human HL60 cells assessed as alpha naphthyl esterase activity at 32.3 uM after 4 days; assay type: functional; in short: as §4
HL-60 [15] = experiment: Cytotoxicity against human HL60 cells at 64.6 uM by alpha naphthyl esterase activity assay; assay type: cell-based; conditions: hl-60, 64.6 µM; in short: as §3
HL-60 [16] = experiment: Cytotoxicity against human HL60 cells by [3H]thymidine incorporation assay; assay type: cell-based
In short: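 After 4-day sample treatment, 100 μl of HL-60 cells pulsed with 0.5 μCi/ml [3H]thymidine (65 Ci/mmol) for 16 h. Cells harvested and counted by liquid scintillation. Incorporation per 10^6 cells given as sample DPM divided by DMSO-control DPM.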

HL-60 [17] = experiment: Induction of terminal cell differentiation in human HL60 cells assessed as inhibition of [3H]thymidine incorporation at 32.3 uM after 4 days by liquid scintillation; assay type: functional; design: scale not given: the % may be the effect or the level left
In short: (§5)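 HL-60 cells were kept in RPMI 1640 with 5% heat-inactivated calf serum and penicillin/streptomycin at 37° under 5% CO2. Log-phase cells were diluted to 1.2×10^5 cells/ml and preincubated 18 h. Samples were added in DMSO (final 0.1%; vehicle controls matched) for 4 days. Aliquots then got 0.5 μCi/ml [3H]thymidine for 16 h more, were harvested and scintillation-counted. % incorporation per 10^6 cells = sample DPM / DMSO-control DPM.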

HL-60 [18] = experiment: Induction of terminal cell differentiation in human HL60 cells assessed as inhibition of [3H]thymidine incorporation at 16.2 uM after 4 days by liquid scintillation; assay type: functional; design: scale not given: the % may be the effect or the level left; in short: as §5
HL-60 [19] = experiment: Induction of terminal cell differentiation in human HL60 cells assessed as inhibition of [3H]thymidine incorporation at 8.1 uM after 4 days by liquid scintillation; assay type: functional; design: scale not given: the % may be the effect or the level left; in short: as §5
HL-60 [20] = experiment: Induction of terminal cell differentiation in human HL60 cells assessed as inhibition of [3H]thymidine incorporation at 4 uM after 4 days by liquid scintillation; assay type: functional; design: scale not given: the % may be the effect or the level left; in short: as §5
HL-60 [21] = experiment: Induction of terminal cell differentiation in human HL60 cells at 4 uM after 4 days by NBT reduction assay; assay type: functional
In short: (§6)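 Log-phase HL-60 cells (RPMI 1640, 5% heat-inactivated calf serum, 37°, 5% CO2) were diluted to 1.2×10^5 cells/ml, preincubated 18 h, then treated 4 days with samples in DMSO (final 0.1%; DMSO controls). 10^6 cells were mixed 1:1 with fresh PBS holding 2 mg/ml NBT and 5 μg/ml TPA, 1 h at 37°. Formazan-positive cells were counted microscopically as % NBT-positive.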

HL-60 [22] = experiment: Induction of terminal cell differentiation in human HL60 cells at 8.1 uM after 4 days by NBT reduction assay; assay type: functional; in short: as §6
HL-60 [23] = experiment: Induction of terminal cell differentiation in human HL60 cells at 16.2 uM after 4 days by NBT reduction assay; assay type: functional; in short: as §6
HL-60 [24] = experiment: Induction of terminal cell differentiation in human HL60 cells at 32.3 uM after 4 days by NBT reduction assay; assay type: functional; in short: as §6
HL-60 [25] = experiment: Cytotoxicity against human HL60 cells at 64.6 uM by NBT reduction assay; assay type: cell-based; conditions: hl-60, 64.6 µM; in short: as §4
Platelet [26] = experiment: Antiplatelet activity against rabbit platelet assessed as inhibition of arachidonic acid-induced platelet aggregation at 100 ug/ml; assay type: functional; conditions: Oryctolagus cuniculus
Platelet [27] = experiment: Antiplatelet activity against rabbit platelet assessed as inhibition of collagen-induced platelet aggregation at 100 ug/ml; assay type: functional; conditions: Oryctolagus cuniculus
Platelet [28] = experiment: Antiplatelet activity against rabbit platelet assessed as inhibition of platelet activating factor-induced platelet aggregation at 100 ug/ml; assay type: functional; conditions: Oryctolagus cuniculus
[29] = Cytotoxicity against human BC1 cells; assay type: functional; conditions: read-out: ED50 (the source's name)
In short: (§7)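 Cultured human cancer lines and murine P-388 cells. Complete dose-response data from at least five concentrations of test substance, each tested in duplicate.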

HT-1080 = experiment: Cytotoxicity against human HT1080 cells; assay type: functional; conditions: read-out: ED50 (the source's name); in short: as §7
Lu1 = experiment: Cytotoxicity against human Lu1 cells; assay type: functional; conditions: read-out: ED50 (the source's name); in short: as §7
SK-MEL = experiment: Cytotoxicity against human SK-MEL cells; assay type: functional; conditions: read-out: ED50 (the source's name); in short: as §7
Col2 = experiment: Cytotoxicity against human Col2 cells; assay type: functional; conditions: read-out: ED50 (the source's name); in short: as §7
KB = experiment: Cytotoxicity against human KB cells; assay type: functional; conditions: read-out: ED50 (the source's name); in short: as §7
[30] = Cytotoxicity against human multidrug-resistant KBV1 cells in presence of vinblastine; assay type: functional; conditions: KB-V1, read-out: ED50 (the source's name); in short: as §7
[31] = Cytotoxicity against human multidrug-resistant KBV1 cells in absence of vinblastine; assay type: functional; conditions: KB-V1, read-out: ED50 (the source's name); in short: as §7
P388 = experiment: Cytotoxicity against mouse P388 cells; assay type: functional; conditions: read-out: ED50 (the source's name); in short: as §7
A-431 = experiment: Cytotoxicity against human A431 cells; assay type: functional; conditions: read-out: ED50 (the source's name); in short: as §7
LNCaP = experiment: Cytotoxicity against human LNCAP cells; assay type: functional; conditions: read-out: ED50; in short: as §7
ZR-75-1 = experiment: Cytotoxicity against human ZR-75-1 cells; assay type: functional; conditions: ZR-75-1, read-out: ED50; in short: as §7
[32] = Cytotoxicity against human U373 cells; assay type: functional, U-373MG ATCC; conditions: U373 MG, read-out: ED50; in short: as §7

With `CC(C)=CCCC1(C)C=Cc2c(c3ccccc3n(C)c2=O)O1` (stereo unspecified) the viability at 4 µM (HL-60 [1]) was 98%, the viability at 8.1 µM (HL-60 [2]) was 95% and the viability at 16.2 µM (HL-60 [3]) was 93%. For the same compound, the viability at 32.3 µM (HL-60 [4]) was 78%, the viability at 64.6 µM (HL-60 [5]) was 9% and the Activity (HL-60 [6]) was 5%. For the same compound, the Activity (HL-60 [7]) was 5.5%, the Activity (HL-60 [8]) was 6.5% and the Activity (HL-60 [9]) was 14.5%. For the same compound, the Activity (HL-60 [10]) was “Toxic”, the Activity (HL-60 [11]) was 4.5% and the Activity (HL-60 [12]) was 5.5%. For the same compound, the Activity (HL-60 [13]) was 7.4%, the Activity (HL-60 [14]) was 24.3% and the Activity (HL-60 [15]) was “Toxic”. The Activity (HL-60 [16]) was “Toxic”, the Activity (HL-60 [17]) was 0% and the Activity (HL-60 [18]) was 0%. The Activity (HL-60 [19]) was 0%, the Activity (HL-60 [20]) was 0% and the Activity (HL-60 [21]) was 3.5%. For the same compound, the Activity (HL-60 [22]) was 8%, the Activity (HL-60 [23]) was 9% and the Activity (HL-60 [24]) was 15.4%. The Activity (HL-60 [25]) was “Toxic”, the Activity (Platelet [26]) was “inactive” and the Activity (Platelet [27]) was “inactive”. The Activity (Platelet [28]) was “inactive”, the EC50 [29] was 28.8 µM and the EC50 (HT-1080) was 28.8 µM. It also gave an EC50 (Lu1) of 28.8 µM, an EC50 (SK-MEL) of 28.4 µM and an EC50 (Col2) of 30.4 µM. The EC50 (KB) was 15.2 µM, the EC50 [30] was 6.5 µM and the EC50 [31] was 21.3 µM. For the same compound, the EC50 (P388) was 5.2 µM, the EC50 (A-431) was 28.8 µM and the EC50 (LNCaP) was 18.7 µM. For the same compound, the EC50 (ZR-75-1) was 10 µM and the EC50 [32] was 17.1 µM.
